# An excerpt weighted towards active compounds, which were near 2.5% of everything screened.
# TCR-CD3 inh: inhibitors of human TCR-CD3 interaction; TAMRA-labeled TCR probe fluorescence, biochemical; inhibition, % at 9.4 µM; actives 0.37% (n = 360,000);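 note: recombinant mutant TCR 2C K166C tagged with TAMRA read by polarization; 0% = receptor in buffer alone and 100% = receptor with positive control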
# mABHD4 FP: ABHD4 (mouse) inhibition, primary FP screen. AID 720543. inhibition, % at 8.92 µM. purified mABHD4, FP-Rh probe fluorescence polarization. Q8VD66. actives 0.54% (n = 370,000);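 active = inhibition exceeding the mean over every tested compound plus 3 SD, cut at about 30% in these data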;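 note: 0% = plate median of compound wells and 100% = S159A mutant with DMSO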
#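 Test system: mouse ABHD4 enzyme, wild type. Reagent: FP-Rh fluorescent activity-based probe, added after compound pre-incubation. Timing: pre-incubation 45 min, probe exposure 60 min, at 25 °C. Technique: FP readout, ex 525 nm / em 598 nm. Benchmarks: high control S159A mutant with DMSO, low control median of compound wells.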
# HTRA1 inh: inhibitors of human serine peptidase HTRA1 | inhibition, % at 5.96 µM | actives 0.5% (n = 340,000) | Q92743 | recombinant HTRA1, FP-rhodamine activity-based probe, fluorescence polarization; in the data active = inhibition above about 36%;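 note: 0% = enzyme with DMSO and 100% = wells lacking enzyme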
# PRMT1 inh: blocks human protein arginine methyltransferase 1; inhibition, % at 2.79 µM; recombinant PRMT1, activity-based probe fluorescence polarization; actives 1.3% (n = 370,000); Q99873; AID 652257;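 active = inhibition above about 21% made by adding two undisclosed values, limit read from the data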
# Target sequence (Q99873 whole entry, looked up): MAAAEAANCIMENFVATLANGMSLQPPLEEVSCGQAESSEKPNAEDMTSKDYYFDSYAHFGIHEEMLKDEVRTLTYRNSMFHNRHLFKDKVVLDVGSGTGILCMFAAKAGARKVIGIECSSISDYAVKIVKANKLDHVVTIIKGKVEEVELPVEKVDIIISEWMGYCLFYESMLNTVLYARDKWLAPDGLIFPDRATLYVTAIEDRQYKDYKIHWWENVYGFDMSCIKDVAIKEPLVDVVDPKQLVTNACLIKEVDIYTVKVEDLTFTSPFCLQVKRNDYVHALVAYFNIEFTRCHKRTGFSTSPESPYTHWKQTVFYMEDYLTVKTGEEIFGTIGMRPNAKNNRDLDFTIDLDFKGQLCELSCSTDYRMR
# SIAE primary: blocks human sialic acid acetylesterase. SIAE FP-Rh probe binding, fluorescence polarization. inhibition, % at 9.66 µM. Q9HAT2. actives 0.69% (n = 370,000);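 active = inhibition above a cutoff: mean of compounds within the control limits plus 3 SD of those, cut at about 17% in these data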;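 note: 0% = plate median of compound wells and 100% = probe without SIAE protein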
# BSA TAMRA ctr: counter-screen for TCR-CD3 interaction inhibitors: BSA probe; actives 10% (n = 1,200); shares compounds with TCR-CD3 inh; inhibition, % at 9.4 µM; TAMRA-labeled BSA probe fluorescence counterscreen; in the data active = inhibition above about 23%;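 note: 0% = buffer low control and 100% = reference high control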
# TCR-CD3 conf: confirmation of human TCR-CD3 interaction inhibitors. shares compounds with TCR-CD3 inh. TAMRA-labeled TCR probe fluorescence binding assay. inhibition, % at 9.4 µM. actives 48% (n = 1,200). AID 652036
# PRMT1 confirm: PRMT1 (human) inhibition, FP confirmation; recombinant His-PRMT1, activity-based probe fluorescence polarization; shares compounds with PRMT1 inh; inhibition, % at 2.79 µM; actives 42% (n = 3,300);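 active = mean inhibition across replicates above the hit cutoff derived for the earlier primary screen, cut at about 22% in these data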
# ABHD4 confirm: confirmation of mouse ABHD4 inhibitors | shares compounds with mABHD4 FP | purified mABHD4, FP-Rh probe fluorescence polarization | inhibition, % at 8.92 µM | actives 55% (n = 1,800) | AID 720658;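 active = mean inhibition across replicates above the hit cutoff set in the primary screen, cut at about 30% in these data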;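 note: 0% = wild-type ABHD4 with DMSO and 100% = catalytically dead S159A mutant with DMSO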
# An asterisk follows results filed as active; · = no result shown; ! = a repeat was not active. Cut-off read from the data, not from the text of the source, unless noted: active = inhibition above about 19%; inactive = the rest.
SMILES,TCR-CD3 inh,mABHD4 FP,HTRA1 inh,PRMT1 inh,SIAE primary,BSA TAMRA ctr,TCR-CD3 conf,ABHD4 confirm,others
Cc1ccc2nc(-c3ccccc3)cn2c1,5,-3,0,0,0,·,·,·,
C#CCN1c2ccccc2Sc2cccnc21,47*,5,7,63*,8,2,2,·,PRMT1 confirm=13
CC(C)C(=O)Nc1ccc(C(=O)NNC(=S)NC(=O)c2ccco2)cc1,33*,-1,4,6,-1,-1,36*,·,
CC(=O)Nc1nc(=O)c2ccccc2s1,1,2,8,44*,12,·,·,·,PRMT1 confirm=33*
CCn1c2c(n(C(C)=O)c1=O)C=C(C(=O)N1CCCC1)C(C)C(c1ccccc1)=C2 (stereo unspecified),0,6,·,3,10,·,·,·,
O=C(O)C1CSC(c2ccco2)N1 (stereo unspecified),21*,15,11,27*,7,-3,17,·,PRMT1 confirm=32*
NC(=O)c1sc2nc3c(c(-c4ccco4)c2c1N)CCC3,19*,30*,26,47*,3,4,3,8,PRMT1 confirm=4
CC1(c2nnnn2Cc2ccccc2)CCCCC(=O)N1Cc1cccs1 (stereo unspecified),·,4,·,2,7,·,·,·,
CCOC(=O)c1c(-c2cccs2)csc1N,1,3,3,7,-1,·,·,·,
O=C(O)c1cc(O)c2c(c1)[C@@H]([C@H]1c3cc(C(=O)O)cc(O)c3C(=O)c3c(O[C@@H]4O[C@H](CO)[C@@H](O)[C@H](O)[C@H]4O)cccc31)c1cccc(OC3O[C@H](CO)[C@@H](O)[C@H](O)[C@H]3O)c1C2=O (stereo partly specified),153*,27,26,32*,68*,-13,109*,·,PRMT1 confirm=13
COC(=O)[C@]12C[C@H](CC(=O)NCc3cccc4ccccc34)C(=O)N(CCc3ccc(OC)c(OC)c3)C1=C[C@H](COCc1ccccc1)O[C@@H]2C,·,-7,·,3,-3,·,·,·,
CCC(=O)N1CC2(CC(c3cccc(NC(=O)CC(c4ccccc4)c4ccccc4)c3)=NO2)C[C@H]1C(N)=O (stereo partly specified),1,0,-15,-2,-16,·,·,·,
CN(c1ccccc1)S(=O)(=O)c1ccc(NC(=O)CC(=O)c2ccccc2)cc1,56*,32*,-20,0,-69,7,5,-73,
CCOc1ccc(-n2ccnc(SCC(=O)NCCc3ccccc3)c2=O)cc1,7,2,3,15,3,·,·,·,
CCCNC(=O)NS(=O)(=O)c1ccc(Cl)cc1,-3,7,5,-3,2,·,·,·,
CC(=O)Nc1ccc(S(=O)(=O)NCc2ccc3c(c2)cc(C)n3C)cc1,54*,46*,27,14,15,-1,1,-13,
CC(=O)Nc1cccc(C(=O)OC(C)C(=O)N2CCc3ccccc32)c1 (stereo unspecified),1,2,2,-5,0,·,·,·,
O=[n+]1c2c(n([O-])c3cc(F)c(N4CCCC4)cc31)CCCC2,23*,3,-2,46*,-2,30*,28*,·,PRMT1 confirm=48*
Cc1ccccc1-n1nc(C(=O)O)c(C)c(C#N)c1=O,1,5,-1,-2,6,·,·,·,
Cn1c(=O)cc(OCCCC(=O)Nc2cc(-c3cn[nH]c3)ccn2)c2ccccc21,·,4,·,-4,-3,·,·,·,
Cc1nnc(SCC(=O)NNC(=O)COc2ccc(Cl)cc2)s1,-4,-2,4,-1,2,·,·,·,
O=[n+]1c2c(n([O-])c3cc(F)c(N4CCCC4)cc31)CCC2,25*,9,4,35*,-9,29*,28*,·,PRMT1 confirm=47*
CCOc1cccc(=O)c2c(C)n(-c3ccc(C(=O)O)cc3)c(C)c12,13,39*,8,37*,1,·,·,25,PRMT1 confirm=12
NNC(=S)Nc1cccc(-c2n[nH]c(=S)o2)c1,-1,35*,8,34*,0,·,·,22,PRMT1 confirm=8
